# Test results taken from PubChem BioAssay AID540295 (The Scripps Research Institute Molecular Screening Center, 2011).
# Hit rate of the full screen: of about 360,000 compounds, about 1,700 (0.47%) were called active.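 The calls were made as follows: active = inhibition above its plate's cutoff, the mean of tested wells on that plate plus 3 SD (cut at about 29% in these data); inactive = the rest.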 Only a selection was taken, and actives are over-represented in it overall.
# Biological target: Melanocortin receptor 4 (Homo sapiens) (UniProt P32245)
# Sequence (P32245 whole entry, looked up): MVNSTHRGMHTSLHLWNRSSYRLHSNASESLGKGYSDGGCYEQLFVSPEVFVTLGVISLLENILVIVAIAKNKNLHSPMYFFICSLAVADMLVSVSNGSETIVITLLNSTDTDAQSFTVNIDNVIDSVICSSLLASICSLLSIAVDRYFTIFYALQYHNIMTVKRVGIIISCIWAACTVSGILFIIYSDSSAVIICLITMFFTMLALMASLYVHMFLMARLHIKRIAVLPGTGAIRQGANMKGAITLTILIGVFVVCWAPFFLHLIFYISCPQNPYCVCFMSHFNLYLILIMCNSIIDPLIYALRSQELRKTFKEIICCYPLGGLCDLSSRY
# Test: blockers of MC4R Gs-cAMP response – cell-based, TR-FRET, antagonist arm of biased-ligand search, primary screen (AID 540295);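 also: 0% = Melanotan II alone and 100% = Melanotan II plus saturating MCL0020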
# Conditions: MC4R-expressing cells, MTII-stimulated cAMP, LANCE TR-FRET; at 6.5 µM; active compounds read high
# Summary of the method: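 system = U2OS cells with stable human MC4R expression | also added = Melanotan II challenge after compound preincubation | dosing = one concentration, 6.5 µM nominal | incubation = compound 30 min, challenge 1 h, detection 1 h | measured by = TR-FRET with Eu-cAMP and labeled anti-cAMP, 671 nm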
row,SMILES,inhibition
1,Cc1ccc(S(=O)(=O)N2CCCC2C(=O)NCc2ccco2)cc1 (stereo unspecified),-0.46% (inactive)
2,CC(=O)Nc1ccc(S(=O)(=O)N2CCn3cccc3C2C)cc1 (stereo unspecified),1.62% (inactive)
3,CC1(C)Cc2ccccc2-c2[nH]c(=S)[nH]c(=O)c21,31.3% (active)
4,Cc1ccc(C)c(NC(CC(=O)c2ccccc2)C(=O)OCC(=O)c2cccs2)c1 (stereo unspecified),-0.53% (inactive)
5,CC(=O)N1CCN(S(=O)(=O)c2c(F)cc(F)c(Cl)c2F)CC1,32.7% (active)
6,CCOC(=O)c1c(C)oc2cc(Sc3ccccc3)c(O)c(O)c12,6.42% (inactive)
7,CCN(C(=O)CSc1ncnc2sccc12)c1c(N)n(Cc2ccccc2)c(=O)[nH]c1=O,-1.83% (inactive)
8,CCCCCCCC(=O)OC(CN1CCCCCC1)CN1CCCC1=O (stereo unspecified),3.62% (inactive)
9,O=C(OCC(=O)N1CCCCCC1)c1cnc(Cl)c(Cl)c1,30.5% (active)
10,O=C(CN1CCCSc2ccccc21)N1CCN(S(=O)(=O)c2cccc(F)c2)CC1,5.01% (inactive)
11,Cc1ccccc1N1CC(C(=O)Nc2ccc3c(c2)OCO3)CC1=O (stereo unspecified),8.22% (inactive)
12,Brc1ccc(CN2CC[C@H]3C=CCc4cccc(c43)C2)cc1,11.3% (inactive)
13,COc1ccccc1C(=O)NC(CCSC)C(=O)NNC(=O)c1csc(N2CCOCC2)n1 (stereo unspecified),14.9% (inactive)
14,O=[N+]([O-])c1ccc(Oc2ccc(F)cc2Br)c2ccncc12,2.28% (inactive)
15,O=C(CCCOc1ccccc1)NCc1ccco1,2.67% (inactive)
16,Cc1ccc(S(=O)(=O)Nc2nc(C)cc(-n3nc(C)cc3C)n2)cc1,14.3% (inactive)
17,COC(=O)c1c(C)[nH]c(C)c1-c1ccc([N+](=O)[O-])cc1,-0.44% (inactive)
18,Cc1ccc(S(=O)(=O)N(CC(=O)NCc2ccco2)c2ccccc2C)cc1,12.4% (inactive)
19,C#Cc1cc(N2CCN(C(=O)c3ccoc3)CC2)n2nc(-c3cccc(Cl)c3)cc2n1,32.1% (active)
20,O=C(OCC(=O)N1CCCC1)c1ccc(Cl)nc1,-3.4% (inactive)
21,COc1cccc(OCC(=O)NCCS(=O)(=O)N2CCN(c3ccccc3)CC2)c1,1.47% (inactive)
22,COC(=O)c1sc(-c2ccc(C(C)(C)C)cc2)cc1NC(=O)/C=C/C(=O)O,37.3% (active)
23,CC(C)Cc1nc(N2CCOCC2)c(C#N)c2c1CCC2,8.79% (inactive)

row,SMILES,inhibition
1,O=C1NC(c2ccccc2)CCC1(Cl)Cl (stereo unspecified),3.93% (inactive)
2,Cc1nc(N2CCN(c3ccccn3)CC2)c2c(C)c(C(=O)Nc3ccc(F)c(Cl)c3)sc2n1,5.05% (inactive)
3,CC(=O)N(Cc1cccs1)C1CCOC(C)(C)C1 (stereo unspecified),-3.32% (inactive)
4,CCOC(=O)c1c(-c2ccccc2)oc2cc(Br)c(O)c(C=O)c12,93% (active)
5,Cc1cccc(-c2nc3c(c(SCC(=O)N4CCOCC4)n2)CCCC3)c1,3.91% (inactive)
6,CCOC(=O)C(C)n1cnc2sc(C)c(C)c2c1=O (stereo unspecified),31.2% (active)
7,O=C(Oc1ccc(-c2nnco2)cc1)c1ccc(F)c(S(=O)(=O)N2CCOCC2)c1,16.3% (inactive)
8,Cc1ccc(NC(=O)Cn2c(=O)n(CCC(=O)NC3CCN(Cc4ccccc4)CC3)c(=O)c3ccccc32)cc1,8.52% (inactive)
9,CC(=O)c1ccc(S(=O)(=O)Nc2ccc(-c3ccc4nncn4n3)cc2)cc1,4.19% (inactive)
10,CCOC(=O)N1CCN(C(=O)C2CCN(S(C)(=O)=O)CC2)CC1,3.32% (inactive)
11,O=S(=O)(Cc1noc(-c2ccc(OC(F)(F)F)cc2)n1)c1ccc(F)cc1,4.42% (inactive)
12,Cc1ccc(C)c(NC(=O)CN(C)C(=O)COc2ccc3ccccc3c2)c1,2.76% (inactive)
13,COc1ccc(NS(=O)(=O)c2ccc(C)c(C(=O)NNC(=O)c3csc(N4CCOCC4)n3)c2)cc1,-2.21% (inactive)
14,Cc1cc(=O)c2ccc(NC(=O)c3ccccc3)cc2[nH]1,0.31% (inactive)
15,O=C(O)CCn1cc(/C=C/C(=O)c2ccc(Cl)cc2)c(-c2cccc(Br)c2)n1,32.5% (active)
16,COc1cccc(CSc2nc3nc(C)cc(C)n3n2)c1,-3.34% (inactive)
17,C=C(C)Cn1c(N2CCCC2)nc2c1c(=O)[nH]c(=O)n2C,-7.2% (inactive)
18,O=C(CSc1nc(Nc2ccccc2)nc(N2CCOCC2)n1)Nc1cc(Cl)ccc1O,-4.1% (inactive)
19,CCOCCCNC(=O)c1cc2c(=O)n3ccccc3nc2s1,-4.33% (inactive)
20,COC(=O)[C@@H](Cc1ccccc1)NC(=O)NCCc1ccccc1,23.7% (inactive)
21,CC(=O)C1(C)N(O)C(C)(C)C(c2cccs2)=[N+]1[O-] (stereo unspecified),-4.35% (inactive)
22,O=C(NNS(=O)(=O)c1c(F)cc(F)c(Cl)c1F)C12CC3CC(CC(C3)C1)C2,-0.65% (inactive)
23,CC(C)=C(NC(=O)c1ccco1)C(=O)NCCc1nc2ccccc2[nH]1,2.22% (inactive)
